Laboratory results: ChEMBL document CHEMBL2375307, “Synthesis and identification of β-aryloxyquinoline based diversely fluorine substituted N-aryl quinolone derivatives as a new class of antimicrobial, antituberculosis and antioxidant agents” (Eur J Med Chem, 2013)
Values after ≈ are worked out from the molar mass of the structure shown.

Key:
Salmonella typhi = experiment: Antibacterial activity against Salmonella typhi MTCC 98 assessed as growth inhibition after overnight incubation by NCCLS broth microdilution method; assay type: functional, Salmonella enterica subsp. enterica serovar Typhi; settings: Salmonella enterica
Vibrio cholerae = experiment: Antibacterial activity against Vibrio cholerae MTCC 3906 assessed as growth inhibition after overnight incubation by NCCLS broth microdilution method; assay type: functional
Escherichia coli = experiment: Antibacterial activity against Escherichia coli MTCC 443 assessed as growth inhibition after overnight incubation by NCCLS broth microdilution method; assay type: functional
How it was run: (§1)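 Broth microdilution per NCCLS in Mueller Hinton broth, compounds diluted in DMSO. Primary screen at 500, 250 and 200 µg/mL; actives retested at 100, 62.5, 50, 25 and 12.5 µg/mL. Tubes incubated overnight at 37 °C. […] Non-growing tubes subcultured overnight at 37 °C to judge bacteriostatic versus bactericidal action.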

Streptococcus pneumoniae = experiment: Antibacterial activity against Streptococcus pneumoniae MTCC 1936 assessed as growth inhibition after overnight incubation by NCCLS broth microdilution method; assay type: functional; how it was run: as §1
Bacillus subtilis = experiment: Antibacterial activity against Bacillus subtilis MTCC 441 assessed as growth inhibition after overnight incubation by NCCLS broth microdilution method; assay type: functional; how it was run: as §1
Clostridium tetani = experiment: Antibacterial activity against Clostridium tetani MTCC 449 assessed as growth inhibition after overnight incubation by NCCLS broth microdilution method; assay type: functional
[1] = Antioxidant activity of the compound assessed as ascorbic acid equivalent of ferric tripyridyl triazine reducing activity at 200 ug/mL after 15 mins by FRAP assay; assay type: functional
How it was run: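 FRAP, modified Benzie and Strain method. Fe(III)-TPTZ reagent made with TPTZ in 40 mM HCl, FeCl3 solution and acetate buffer pH 3.6. 200 µL sample solution mixed with 3 mL reagent and held 15 min at 37 °C. Fe(II)-TPTZ read at 593 nm against an ascorbic acid standard, expressed as ascorbic acid equivalents (mmol/100 g compound).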

Aspergillus fumigatus = experiment: Antifungal activity against Aspergillus fumigatus MTCC 3008 assessed as growth inhibition after overnight incubation by NCCLS broth microdilution method; assay type: functional; how it was run: as §1
Candida albicans = experiment: Antifungal activity against Candida albicans MTCC 227 assessed as growth inhibition after overnight incubation by NCCLS broth microdilution method; assay type: functional; how it was run: as §1
[2] = tested on: Mycobacterium tuberculosis; experiment: Antitubercular activity against Mycobacterium tuberculosis H37Rv assessed as growth inhibition at 250 ug/mL after 12 to 28 days by Lowenstein-Jensen method relative to control; assay type: functional; settings: read-out: GI
How it was run: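 Modified Lowenstein-Jensen method. Compound at 250 in DMSO added to liquid L-J medium, then sterilized by inspissation and incubated 24 h at 37 °C. Streaked with H37Rv harvested in 0.85% saline (5 × 10⁴ bacilli/tube) and incubated at 37 °C. Colonies read at 12, 22 and 28 days versus drug-free control; no colonies or <20 colonies scored as inhibition.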

SMILES	MIC (Salmonella typhi) [mg/L]	MIC (Vibrio cholerae) [mg/L]	MIC (Escherichia coli) [mg/L]	MIC (Streptococcus pneumoniae) [mg/L]	MIC (Bacillus subtilis) [mg/L]	MIC (Clostridium tetani) [mg/L]	Activity [1] [equiv]	MIC (Aspergillus fumigatus) [mg/L]	MIC (Candida albicans) [mg/L]	inhibition of growth at 250 µg/mL [2] [%]
CCn1cc(C(=O)O)c(=O)c2cc(F)c(N3CCNCC3)cc21 [NORFLOXACIN]	10 (≈ 31.3 µM)	10 (≈ 31.3 µM)	10 (≈ 31.3 µM)	10 (≈ 31.3 µM)	100 (≈ 313 µM)	50 (≈ 157 µM)	–	–	–	–
CC1(C)CC(=O)C2=C(C1)N(c1cccc(C(F)(F)F)c1)C(N)=C(C#N)C2c1cc2ccccc2nc1Oc1ccc(C#N)cc1 (stereo not given)	200 (≈ 330 µM)	200 (≈ 330 µM)	250 (≈ 413 µM)	200 (≈ 330 µM)	250 (≈ 413 µM)	200 (≈ 330 µM)	20.2	1000 (≈ 1650 µM)	1000 (≈ 1650 µM)	45
N#CC1=C(N)N(c2cc(F)ccc2F)C2=C(C(=O)CCC2)C1c1cc2cc(Cl)ccc2nc1Oc1ccc(C#N)cc1 (stereo not given)	62.5 (≈ 108 µM)	100 (≈ 172 µM)	100 (≈ 172 µM)	100 (≈ 172 µM)	200 (≈ 345 µM)	100 (≈ 172 µM)	100	1000 (≈ 1720 µM)	250 (≈ 431 µM)	84
COc1ccc2nc(Oc3ccc(C#N)cc3)c(C3C(C#N)=C(N)N(c4cccc(C(F)(F)F)c4)C4=C3C(=O)CC(C)(C)C4)cc2c1 (stereo not given)	200 (≈ 315 µM)	250 (≈ 393 µM)	125 (≈ 197 µM)	200 (≈ 315 µM)	250 (≈ 393 µM)	500 (≈ 787 µM)	14.3	500 (≈ 787 µM)	1000 (≈ 1570 µM)	62
CC1(C)CC(=O)C2=C(C1)N(c1ccc(F)c(F)c1)C(N)=C(C#N)C2c1cc2cc(Cl)ccc2nc1Oc1ccc(C#N)cc1 (stereo not given)	200 (≈ 329 µM)	250 (≈ 411 µM)	125 (≈ 206 µM)	100 (≈ 164 µM)	200 (≈ 329 µM)	125 (≈ 206 µM)	3.36	500 (≈ 822 µM)	500 (≈ 822 µM)	84
COc1ccc2nc(Oc3ccc(C#N)cc3)c(C3C(C#N)=C(N)N(c4ccc(F)c(F)c4)C4=C3C(=O)CC(C)(C)C4)cc2c1 (stereo not given)	200 (≈ 331 µM)	100 (≈ 166 µM)	62.5 (≈ 104 µM)	250 (≈ 414 µM)	250 (≈ 414 µM)	250 (≈ 414 µM)	153	> 1000	> 1000	24
CC1(C)CC(=O)C2=C(C1)N(c1cc(F)ccc1F)C(N)=C(C#N)C2c1cc2ccccc2nc1Oc1ccc(C#N)cc1 (stereo not given)	250 (≈ 436 µM)	250 (≈ 436 µM)	250 (≈ 436 µM)	100 (≈ 174 µM)	250 (≈ 436 µM)	200 (≈ 349 µM)	84.4	1000 (≈ 1740 µM)	500 (≈ 872 µM)	21
CC1(C)CC(=O)C2=C(C1)N(c1ccc(F)c(F)c1)C(N)=C(C#N)C2c1cc2ccccc2nc1Oc1ccc(C#N)cc1 (stereo not given)	200 (≈ 349 µM)	100 (≈ 174 µM)	125 (≈ 218 µM)	200 (≈ 349 µM)	200 (≈ 349 µM)	100 (≈ 174 µM)	19.6	500 (≈ 872 µM)	500 (≈ 872 µM)	64
COc1ccc2nc(Oc3ccc(C#N)cc3)c(C3C(C#N)=C(N)N(c4ccc(F)c(F)c4)C4=C3C(=O)CCC4)cc2c1 (stereo not given)	500 (≈ 869 µM)	250 (≈ 434 µM)	500 (≈ 869 µM)	200 (≈ 347 µM)	200 (≈ 347 µM)	200 (≈ 347 µM)	369	1000 (≈ 1740 µM)	1000 (≈ 1740 µM)	88
Cc1ccc2nc(Oc3ccc(C#N)cc3)c(C3C(C#N)=C(N)N(c4cccc(C(F)(F)F)c4)C4=C3C(=O)CCC4)cc2c1 (stereo not given)	250 (≈ 423 µM)	100 (≈ 169 µM)	250 (≈ 423 µM)	250 (≈ 423 µM)	200 (≈ 338 µM)	125 (≈ 211 µM)	253	> 1000	250 (≈ 423 µM)	38
Cc1ccc2nc(Oc3ccc(C#N)cc3)c(C3C(C#N)=C(N)N(c4cc(F)ccc4F)C4=C3C(=O)CCC4)cc2c1 (stereo not given)	50 (≈ 89.4 µM)	62.5 (≈ 112 µM)	100 (≈ 179 µM)	250 (≈ 447 µM)	125 (≈ 223 µM)	200 (≈ 357 µM)	239	> 1000	250 (≈ 447 µM)	80
COc1ccc2nc(Oc3ccc(C#N)cc3)c(C3C(C#N)=C(N)N(c4cccc(C(F)(F)F)c4)C4=C3C(=O)CCC4)cc2c1 (stereo not given)	125 (≈ 206 µM)	100 (≈ 165 µM)	200 (≈ 329 µM)	125 (≈ 206 µM)	200 (≈ 329 µM)	500 (≈ 823 µM)	260	1000 (≈ 1650 µM)	500 (≈ 823 µM)	23
O=C(O)c1cn(C2CC2)c2cc(N3CCNCC3)c(F)cc2c1=O [CIPROFLOXACIN]	25 (≈ 75.4 µM)	25 (≈ 75.4 µM)	25 (≈ 75.4 µM)	50 (≈ 151 µM)	–	–	–	–	–	–
